Source: ChEMBL document CHEMBL1125212, “Dual-action cephalosporins: cephalosporin 3'-quinolone carbamates” (J Med Chem, 1991)
Converted amounts (≈) assume the structure as drawn.

Tests used:
Escherichia coli [1] = assay: Minimum inhibitory concentration for inhibition of [14C]- Pen G binding to Escherichia coli UB1005.; type: functional
Procedure, shortened: (§1)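 Penicillin-binding protein assay using solubilized membranes from sonicated E. coli UB1005. Binding was read as inhibition of [14C]penicillin G binding to the PBPs.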

Escherichia coli [2] = assay: The compound was evaluated for the inhibition of [14C]- Pen G binding to Escherichia coli UB1005 PBP1a 90 kDa.; type: functional; procedure, shortened: as §1
Escherichia coli [3] = assay: The compound was evaluated for the inhibition of [14C]- Pen G binding to Escherichia coli UB1005 PBP1b 90 kDa.; type: functional; procedure, shortened: as §1
Escherichia coli [4] = assay: The compound was evaluated for the inhibition of [14C]- Pen G binding to Escherichia coli UB1005 PBP3 60 kDa.; type: functional; procedure, shortened: as §1
Escherichia coli [5] = assay: The compound was evaluated for the inhibition of [14C]- Pen G binding to Escherichia coli UB1005 PBP2 66 kDa.; type: functional; procedure, shortened: as §1
Citrobacter freundii = assay: The compound was tested in vitro for minimum inhibitory concentration against Citrobacter Freundii BS-16; type: functional
Procedure, shortened: (§2)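 Agar dilution on Mueller-Hinton agar using 2-fold serial dilutions, giving final 128 to 0.0156 μg/mL (extended to 0.000977 μg/mL where needed). Inoculum was overnight broth culture diluted 100-fold, about 3×10^4 CFU/spot, applied by replicator. MIC read after overnight incubation at 36 °C.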

Enterococcus faecalis = assay: The compound was tested in vitro for minimum inhibitory concentration against Enterococcus faecalis ATCC 29212; type: functional; procedure, shortened: as §2
Escherichia coli [6] = assay: Inhibitory activity on replicative DNA biosynthesis in Escherichia coli H560 (permeabilised cells); type: functional, organism-based
Procedure, shortened: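 E. coli H560 cells permeabilized with toluene. ATP-dependent incorporation of [3H]thymidine into trichloroacetic acid-insoluble material was measured. IC50 taken as the concentration giving 50% inhibition.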

Micrococcus luteus = assay: The compound was tested in vitro for minimum inhibitory concentration against Micrococcus luteus ATCC 9341; type: functional; procedure, shortened: as §2
Pseudomonas aeruginosa [7] = assay: (§3) Effective dose against mouse infected with Pseudomonas aeruginosa 8780 (LDs-240); type: functional
Procedure, shortened: (§4)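 CD1 Swiss albino mice (18-20 g) infected intraperitoneally with 0.5 mL of diluted bacterial suspension. Challenge expressed as a multiple of LD50. Drug given subcutaneously at the dorsal neck base within 5 min of infection (1.0 mL), with a second treatment 3 h after infection. Dose range 250 to 0.05 mg/kg. Six mice per group. ED50 by the Reed-Muench method.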

Streptococcus pneumoniae [8] = assay: (§5) Effective dose against mouse infected with Streptococcus pneumoniae 6301(LDs-5623); type: functional
Procedure, shortened: (§6)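 Mouse protection test in CD1 Swiss albino mice (18-20 g) given an intraperitoneal challenge (0.5 mL of diluted culture), expressed as a multiple of LD50. A single subcutaneous dose of 1.0 mL test solution was given at the dorsal neck base within 5 min of infection. Dose range 250 to 0.05 mg/kg. Six mice per group. ED50 (protective dose) by Reed-Muench.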

Proteus mirabilis = assay: The compound was tested in vitro for minimum inhibitory concentration against Proteus mirabilis 90; type: functional
Procedure, shortened: (§7)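 Proteus MICs by agar dilution on Mueller-Hinton medium containing 3% agar. Serial 2-fold dilutions gave final 128 to 0.0156 μg/mL (further to 0.000977 μg/mL). Inoculum was overnight broth diluted 100-fold, about 3×10^4 CFU/spot. Plates read after overnight incubation at 36 °C.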

Proteus vulgaris = assay: The compound was tested in vitro for minimum inhibitory concentration against Proteus vulgaris 1028 BC; type: functional; procedure, shortened: as §7
Staphylococcus aureus [9] = assay: The compound was tested in vitro for minimum inhibitory concentration against Staphylococcus aureus 67-0; type: functional; procedure, shortened: as §2
Staphylococcus aureus [10] = assay: (§8) The compound was tested in vitro for minimum inhibitory concentration against Staphylococcus aureus 753; type: functional, staphylococcus aureus smith; procedure, shortened: as §2
Streptococcus pyogenes = assay: The compound was tested in vitro for minimum inhibitory concentration against Streptococcus pyogenes; type: functional
Procedure, shortened: (§9)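 Streptococci tested by agar dilution on brain heart infusion agar with 20 units/mL bovine liver catalase. Final drug range 128 to 0.0156 μg/mL by 2-fold steps, extended to 0.000977 μg/mL when required. Inoculum about 3×10^4 CFU/spot from overnight broth diluted 100-fold. MIC after overnight incubation at 36 °C.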

Serratia marcescens = assay: The compound was tested in vitro for minimum inhibitory concentration against Serratia marcescens 1071; type: functional; procedure, shortened: as §2
Streptococcus pneumoniae [11] = assay: The compound was tested in vitro for minimum inhibitory concentration against Streptococcus pneumoniae 6301; type: functional; procedure, shortened: as §9
Klebsiella pneumoniae = assay: The compound was tested in vitro for minimum inhibitory concentration against Klebsiella pneumoniae A; type: functional; procedure, shortened: as §2
Staphylococcus aureus [12] = assay: animal or person; conditions: in Mus musculus
Escherichia coli [13] = assay: The compound was tested in vitro for minimum inhibitory concentration against Escherichia coli ATCC 25922; type: functional; procedure, shortened: as §2
Escherichia coli [14] = assay: Minimum inhibitory concentration required to inhibit the activity of Escherichia coli ATCC 25922; type: functional; procedure, shortened: as §2
Escherichia coli [15] = assay: Minimum inhibitory concentration required to inhibit the activity of Escherichia coli UB1005; type: functional; procedure, shortened: as §2
Escherichia coli [16] = assay: Minimum inhibitory concentration for inhibition of [14C]- Pen G binding to Escherichia coli UB1005; type: functional
Procedure, shortened: (§10)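 Membranes from sonicated E. coli UB1005 were solubilized. Binding to penicillin-binding proteins was measured as inhibition of [14C]penicillin G binding.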

Escherichia coli [17] = assay: The compound was tested in vitro for minimum inhibitory concentration against Escherichia coli 257; type: functional; procedure, shortened: as §2
Escherichia coli [18] = assay: The compound was tested in vitro for minimum inhibitory concentration against Escherichia coli TEM-1; type: functional; procedure, shortened: as §2
Enterobacter cloacae = assay: The compound was tested in vitro for minimum inhibitory concentration against Enterobacter cloacae P99; type: functional
Mus musculus [19] = species on record: Mus musculus; assay: as §3; type: functional; procedure, shortened: as §4
Mus musculus [20] = species on record: Mus musculus; assay: as §5; type: functional; procedure, shortened: as §6
Pseudomonas aeruginosa [21] = assay: The compound was tested in vitro for minimum inhibitory concentration against Pseudomonas aeruginosa 18S/H; type: functional; procedure, shortened: as §2
Escherichia coli [22] = assay: The compound was evaluated for the inhibition of [14C]- Pen G binding to Escherichia coli UB1005 penicillin-binding protein 1a 90 kDa.; procedure, shortened: as §10
Escherichia coli [23] = assay: The compound was evaluated for the inhibition of [14C]- Pen G binding to Escherichia coli UB1005 penicillin-binding protein 1b 90 kDa.; procedure, shortened: as §10
Escherichia coli [24] = assay: The compound was evaluated for the inhibition of [14C]- Pen G binding to Escherichia coli UB1005 penicillin-binding protein 2 66 kDa.; procedure, shortened: as §10
Escherichia coli [25] = assay: The compound was evaluated for the inhibition of [14C]- Pen G binding to Escherichia coli UB1005 penicillin-binding protein 3 60 kDa.; procedure, shortened: as §10
Pseudomonas aeruginosa [26] = assay: The compound was tested in vitro for minimum inhibitory concentration against Pseudomonas aeruginosa 8780; type: functional; procedure, shortened: as §2
Staphylococcus aureus [27] = assay: as §8; type: functional; procedure, shortened: as §2
Staphylococcus aureus [28] = assay: (§11) The compound was tested in vitro for minimum inhibitory concentration against Staphylococcus aureus smith; type: functional; procedure, shortened: as §2
Mus musculus [29] = species on record: Mus musculus; assay: Effective dose against mouse infected with Staphylococcus aureus 753 (MR) (LDs-6); type: functional; procedure, shortened: as §6
Staphylococcus aureus [30] = assay: as §11; type: functional; remark: listed apart in the source
Procedure, shortened: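 Agar dilution MIC on Mueller-Hinton agar. Compounds were serially diluted 2-fold in water; final agar concentrations ran from 128 to 0.0156 μg/mL, extended to 0.000977 μg/mL for very active compounds. Spots were inoculated by replicator with overnight broth cultures diluted 100-fold, about 3×10^4 CFU/spot. MIC was read after overnight incubation at 36 °C.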

Structure (SMILES) | MIC (Escherichia coli [1]) [µg/mL] | Inhibitory concentration (Escherichia coli [2]) [µg/mL] | Inhibitory concentration (Escherichia coli [3]) [µg/mL] | Inhibitory concentration (Escherichia coli [4]) [µg/mL] | Inhibitory concentration (Escherichia coli [5]) [µg/mL] | MIC (Citrobacter freundii) [µg/mL] | MIC (Enterococcus faecalis) [µg/mL] | IC50 (Escherichia coli [6]) [µg/mL] | MIC (Micrococcus luteus) [µg/mL] | MIC (Proteus mirabilis) [µg/mL] | MIC (Proteus vulgaris) [µg/mL] | MIC (Staphylococcus aureus [9]) [µg/mL] | MIC (Staphylococcus aureus [10]) [µg/mL] | MIC (Streptococcus pyogenes) [µg/mL] | MIC (Serratia marcescens) [µg/mL] | MIC (Streptococcus pneumoniae [11]) [µg/mL] | MIC (Klebsiella pneumoniae) [µg/mL] | MIC (Escherichia coli [13]) [µg/mL] | MIC (Escherichia coli [16]) [µg/mL] | MIC (Escherichia coli [17]) [µg/mL] | further results
CCN1CCN(C(=O)N[C@@H](C(=O)N[C@@H]2C(=O)N3C(C(=O)O)=C(CSc4nnnn4C)CS[C@H]23)c2ccc(O)cc2)C(=O)C1=O [CEFOPERAZONE] | 1 (≈ 1.55 µM) | 10 | 10 | < 0.1 | 2 |  |  |  |  |  |  |  |  |  |  |  |  |  |  |  | 
CC(C)(O/N=C(\C(=O)N[C@@H]1C(=O)N2C(C(=O)[O-])=C(C[n+]3ccccc3)CS[C@H]12)c1csc(N)n1)C(=O)O [CEFTAZIDIME] | 0.1 (≈ 0.183 µM) | 10 | 10 | 0.5 | > 100 |  |  |  |  |  |  |  |  |  |  |  |  |  |  |  | 
O=C(O)c1cn(C2CC2)c2cc(N3CCNCC3)c(F)cc2c1=O [CIPROFLOXACIN] |  |  |  |  |  | 0.031 (≈ 0.0936 µM) | 1 (≈ 3.02 µM) | 0.3 (≈ 0.905 µM) | 2 (≈ 6.04 µM) | 0.063 (≈ 0.19 µM) | 0.016 (≈ 0.0483 µM) | 0.5 (≈ 1.51 µM) | 0.25 (≈ 0.754 µM) | 0.5 (≈ 1.51 µM) | 0.063 (≈ 0.19 µM) | 1 (≈ 3.02 µM) | 0.25 (≈ 0.754 µM) |  |  |  | ED50 (Pseudomonas aeruginosa [7]): 3 mg/kg; ED50 (Streptococcus pneumoniae [8]): > 50 mg/kg; ED50 (Staphylococcus aureus [12]): 2 mg/kg
CO/N=C(\C(=O)N[C@@H]1C(=O)N2C(C(=O)O)=C(COC(=O)N3CCN(c4cc5c(cc4F)c(=O)c(C(=O)O)cn5C4CC4)CC3)CS[C@H]12)c1csc(N)n1 |  |  |  |  |  | 0.125 (≈ 0.162 µM) | 0.25 (≈ 0.324 µM) | 0.9 (≈ 1.17 µM) | 0.031 (≈ 0.0402 µM) | 0.063 (≈ 0.0817 µM) | 0.063 (≈ 0.0817 µM) | 2 (≈ 2.59 µM) |  | < 0.016 | 0.25 (≈ 0.324 µM) | < 0.016 | 0.125 (≈ 0.162 µM) | 0.031 (≈ 0.0402 µM) | 0.5 (≈ 0.649 µM) | 0.031 (≈ 0.0402 µM) | MIC (Escherichia coli [14]): 0.03 µg/mL (≈ 0.0389 µM); MIC (Escherichia coli [15]): 0.5 µg/mL (≈ 0.649 µM); MIC (Escherichia coli [18]): 0.063 µg/mL (≈ 0.0817 µM); MIC (Enterobacter cloacae): < 0.016 µg/mL; ED50 (Mus musculus [19]): 33 mg/kg; ED50 (Mus musculus [20]): 10 mg/kg; MIC (Pseudomonas aeruginosa [21]): 1 µg/mL (≈ 1.3 µM); Inhibitory concentration (Escherichia coli [22]): 100 µg/mL; Inhibitory concentration (Escherichia coli [23]): 30 µg/mL; Inhibitory concentration (Escherichia coli [24]): > 100 µg/mL; Inhibitory concentration (Escherichia coli [25]): 0.5 µg/mL; MIC (Pseudomonas aeruginosa [26]): 1 µg/mL (≈ 1.3 µM); MIC (Staphylococcus aureus [27]): 2 µg/mL (≈ 2.59 µM); MIC (Staphylococcus aureus [28]): 0.5 µg/mL (≈ 0.649 µM); ED50 (Mus musculus [29]): 28 mg/kg
CO/N=C(\C(=O)N[C@@H]1C(=O)N2C(C(=O)O)=C(COC(C)=O)CS[C@H]12)c1csc(N)n1 [CEFOTAXIME] |  |  |  |  |  | 32 (≈ 70.3 µM) | 0.25 (≈ 0.549 µM) |  | 0.031 (≈ 0.0681 µM) | < 0.016 | > 128 | > 128 | > 128 | < 0.016 | 32 (≈ 70.3 µM) | < 0.016 | 0.031 (≈ 0.0681 µM) | 0.063 (≈ 0.138 µM) | 0.06 (≈ 0.132 µM) | 0.031 (≈ 0.0681 µM) | MIC (Escherichia coli [18]): 0.063 µg/mL (≈ 0.138 µM); MIC (Enterobacter cloacae): 64 µg/mL (≈ 141 µM); ED50 (Mus musculus [19]): > 100 mg/kg; ED50 (Mus musculus [20]): 15 mg/kg; MIC (Pseudomonas aeruginosa [21]): 128 µg/mL (≈ 281 µM); Inhibitory concentration (Escherichia coli [22]): < 0.1 µg/mL; Inhibitory concentration (Escherichia coli [23]): 0.5 µg/mL; Inhibitory concentration (Escherichia coli [24]): 100 µg/mL; Inhibitory concentration (Escherichia coli [25]): < 0.1 µg/mL; MIC (Pseudomonas aeruginosa [26]): 16 µg/mL (≈ 35.1 µM); MIC (Staphylococcus aureus [30]): 2 µg/mL (≈ 4.39 µM); ED50 (Mus musculus [29]): > 100 mg/kg
